A selection: hits, their analogues and other compounds. The true share with any hit is near 2.1%.
b-catenin transl = modulators of beta-catenin nuclear translocation, primary screen, imaging, HeLa cells, immunofluorescence, high-content | nuclear translocation activity, % at 5 µM | 190,000 compounds, 0.3% hits | AID 1665, 2009;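 active = nuclear translocation activity above 50% at 5 µM, with a well cell count of 50 or more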;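 note: per-cell ratio of nuclear to cytoplasmic median beta-catenin stain intensity; plate controls were DMSO negative control for no effect and GSK-3 inhibitor IX positive control for full effect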
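Read-out: Nuclear/cytoplasmic beta-catenin signal ratio, % activation | Assay system: Human HeLa cell line | Times: 24 h compound exposure at 37°C, 5% CO2 | Signal: Fluorescence imaging of beta-catenin antibody stain plus DAPI | Dosing: 5 µM primary, 0.02–20 µM confirmation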
KLF5 inhibitor = KLF5 expression inhibitors, primary screen, DLD-1 cells, luminescence; inhibition, % at 5 µM; DLD-1 KLF5 promoter-luciferase reporter; 290,000 compounds, 0.23% hits; AID 1700, 2009;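 active = inhibition above a per-plate limit of that plate's mean compound inhibition plus 3 SD, cut at about 60% in these data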;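 note: 0% = DMSO wells and 100% = LY294002 at 200 µM; higher means less KLF5 promoter-driven luciferase light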
MT stabilizer = microtubule stabilizers in HeLa cells, primary screen, imaging, high-content imaging; HeLa tubulin immunostaining HCS, 24 h; share of cells brighter than vehicle mean+2SD; % tubulin-high responders, % at 10 µM; 200,000 compounds, 0.83% hits;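 active = plate Z-score above 3 for both tubulin-high and condensed-nucleus cell shares, with cell loss under 80%, at 10 µM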;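 note: anti alpha tubulin signal scored within the nucleus-defined area of each cell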
Ba/F3 V617F tox = reduced viability of JAK2V617F-dependent Ba/F3 cells, primary screen, JAK2V617F inhibitor project, cell-based, Ba/F3 EpoR-JAK2V617F, luminescence; AID 1446, 2008; inhibition, % at 5.6 µM; ATP luminescence; 220,000 compounds, 1.1% hits;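 active = inhibition above the campaign mean plus 3 SD over all tested compounds, cut at about 24% in these data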;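 note: cytokine-independent growth of Ba/F3 cells driven by EpoR plus mutant JAK2; 0% = DMSO-treated cells and 100% = JAK inhibitor I control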
BaF3 tox = parental Ba/F3 cell viability inhibition, counter-screen for JAK2V617F inhibitor project, murine pro-B, CellTiter-Glo luminescence. 220,000 compounds, 1.1% hits. CellTiter-Glo ATP luminescence. inhibition, % at 5.6 µM. AID 1486, 2009;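 active = inhibition above a per-campaign cutoff, the mean inhibition of all tested compounds plus 3 SD, cut at about 27% in these data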;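 note: 0% = DMSO wells and 100% = JAK Inhibitor I control wells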
IEC-6 cytotox = cytotoxicity in IEC-6 intestinal epithelial cells, primary screen, cytotoxicity control for KLF5 inhibitor project, cell-based, luminescence; IEC-6 cytotoxicity, luminescence viability; inhibition, % at 5 µM; 290,000 compounds, 0.78% hits; AID 1825, 2009; in the data active = inhibition above about 22%;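 note: 0% = plate median of test compound wells and 100% = cytotoxic reference compound wells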
The depositor's hits bear a star.

`C=C(C)COc1ccc(-c2[nH]ncc2-c2ccccc2OC)c(O)c1` gave b-catenin transl -3, KLF5 inhibitor -7, MT stabilizer 29*, Ba/F3 V617F tox -2, BaF3 tox 2 and IEC-6 cytotox 0.
COC(=O)c1sccc1NC(=S)N1CCCCC1 was read as b-catenin transl -1, KLF5 inhibitor -2, MT stabilizer 1, Ba/F3 V617F tox 3, BaF3 tox 5 and IEC-6 cytotox 2.
Screening COc1ccc(NC(=O)CN2C(=O)CSC(C)C2=O)c(OC)c1 (centres undefined) returned b-catenin transl 0, KLF5 inhibitor -5, MT stabilizer 2, Ba/F3 V617F tox -2, BaF3 tox 30* and IEC-6 cytotox -12.
`CC(=O)Cc1nsc(NC(=O)c2ccc(-c3ccccc3Cl)o2)n1` gave b-catenin transl 2, KLF5 inhibitor -31, MT stabilizer 24*, Ba/F3 V617F tox 0, BaF3 tox 4 and IEC-6 cytotox -1.
For O=C1NC(c2ccc3c(c2)OCO3)Nc2ccccc21 (centres undefined) the results were b-catenin transl -1, KLF5 inhibitor -15, MT stabilizer 22*, Ba/F3 V617F tox -1, BaF3 tox 5 and IEC-6 cytotox 2.
COc1ccccc1NC(=O)CN1C(=O)CSC(C)C1=O (centres undefined) was read as b-catenin transl 2, KLF5 inhibitor -11, MT stabilizer 2, Ba/F3 V617F tox 1, BaF3 tox 3 and IEC-6 cytotox -12.
For Cn1c(SCCOc2ccccc2Cl)nnc1-c1cccs1 the results were b-catenin transl 3, KLF5 inhibitor -49, MT stabilizer 4, Ba/F3 V617F tox 35*, BaF3 tox 37* and IEC-6 cytotox 0.
`Cc1ccc(Nc2ncc(C(=O)NCCCN3CCN(C)CC3)c3ccccc23)cc1Cl` gave b-catenin transl -1, KLF5 inhibitor 3, MT stabilizer 4, Ba/F3 V617F tox 65*, BaF3 tox 64* and IEC-6 cytotox 13.
Screening CCN(CC)c1ccc(/C=C2\SC(=O)N(C(C)C)C2=O)o1 returned b-catenin transl 0, KLF5 inhibitor -13, Ba/F3 V617F tox 51*, BaF3 tox 44* and IEC-6 cytotox 4.
`COc1ccc(-n2c(-c3ccc(Br)cc3)c[n+]3c2CCc2ccccc2-3)cc1` gave b-catenin transl -1, KLF5 inhibitor -8, MT stabilizer 2, Ba/F3 V617F tox 88*, BaF3 tox 78* and IEC-6 cytotox 15.
For CCC(=O)Nc1sc(Cc2ccc3c(c2)OCO3)c(C)c1C(N)=O the results were b-catenin transl 0, KLF5 inhibitor -22, Ba/F3 V617F tox -2, BaF3 tox -3 and IEC-6 cytotox 1.
Screening COc1cc(NC(=O)c2ccccc2Cl)c2ncccc2c1 returned KLF5 inhibitor -38 and IEC-6 cytotox 17.
For CCOC(=O)C1=C(C)N=c2s/c(=C\c3cccn3C)c(=O)n2C1c1cccc(OC)c1OC (centres undefined) the results were KLF5 inhibitor -25, MT stabilizer 4, Ba/F3 V617F tox -5, BaF3 tox 96* and IEC-6 cytotox -2.
`COc1ccc(-c2ccc(CCC(=O)O)n2-c2ccccc2O)cc1` gave b-catenin transl 0, KLF5 inhibitor -30, Ba/F3 V617F tox 1, BaF3 tox 0 and IEC-6 cytotox 0.
For O=C(CSCc1ccc([N+](=O)[O-])cc1)N/N=C/c1ccncc1 the results were b-catenin transl 1, KLF5 inhibitor -27, MT stabilizer 2, Ba/F3 V617F tox 2, BaF3 tox 84* and IEC-6 cytotox -2.
Screening O=C(COc1ccc(C(=O)c2ccccc2)cc1)NCc1ccc(F)cc1 returned b-catenin transl 158*, KLF5 inhibitor 26, MT stabilizer 9.7*, Ba/F3 V617F tox 6, BaF3 tox 6 and IEC-6 cytotox 41*.
`CCN(CC)C(=O)C12CC3CC(CC(Br)(C3)C1)C2` gave b-catenin transl 0, KLF5 inhibitor -9, MT stabilizer 3, Ba/F3 V617F tox -3, BaF3 tox -1 and IEC-6 cytotox -3.
Screening COc1ccc(C2CC(C)(c3ccc(OC)cc3OC)Nc3ccccc3N2)c(OC)c1 (centres undefined) returned b-catenin transl 27, KLF5 inhibitor -34, MT stabilizer 13, Ba/F3 V617F tox 62*, BaF3 tox 72* and IEC-6 cytotox 12.
For CCN(CC)c1ccc(NC(=O)c2cccc(F)c2)c(C)c1 the results were b-catenin transl 26, KLF5 inhibitor -9, MT stabilizer 37*, Ba/F3 V617F tox 1, BaF3 tox 8 and IEC-6 cytotox 21.
`Cc1c(Cc2ccc3c(c2)OCO3)sc(NC(=O)C(C)(C)C)c1C#N` gave b-catenin transl -1, KLF5 inhibitor -4, MT stabilizer 22*, Ba/F3 V617F tox 0, BaF3 tox 1 and IEC-6 cytotox 5.
Screening CCOC(=O)c1ccc(NC(=O)Cn2nnc3ccccc32)cc1 returned b-catenin transl -9, KLF5 inhibitor -203, MT stabilizer 3, Ba/F3 V617F tox -3, BaF3 tox 59* and IEC-6 cytotox -2.
COc1ccc(C(NC(=O)C(C)C)c2c(O)ccc3ccccc23)cc1 (centres undefined) was read as b-catenin transl 0, KLF5 inhibitor 5, MT stabilizer 13*, Ba/F3 V617F tox 0, BaF3 tox 2 and IEC-6 cytotox -6.
For Cc1cc(N2CCC(C)CC2)nc2cccc(O)c12 the results were b-catenin transl 8, KLF5 inhibitor -28, MT stabilizer 3, Ba/F3 V617F tox -1, BaF3 tox 1 and IEC-6 cytotox -5.
For CCOC(=O)C1C(c2cccnc2)NC(=O)NC1(O)C(F)(F)F (centres undefined) the results were b-catenin transl -2, KLF5 inhibitor -19, MT stabilizer 17*, Ba/F3 V617F tox -2, BaF3 tox 5 and IEC-6 cytotox -2.
`O=C(CCCn1nnnc1CN1CCOCC1)N1CCC(c2ccc(F)cc2)C1` (centres undefined) gave KLF5 inhibitor -40 and IEC-6 cytotox -1.
Screening COc1ccccc1OCCNC(=O)c1cccc(S(=O)(=O)N2CC(C)OC(C)C2)c1 (centres undefined) returned KLF5 inhibitor -31 and IEC-6 cytotox -4.
For CCCOc1ccc(CSC(=N)N)cc1C(=O)OC the results were b-catenin transl 0, KLF5 inhibitor -13, Ba/F3 V617F tox 0, BaF3 tox 0 and IEC-6 cytotox -1.
`COc1ccc(CNc2ncnc3c2[nH]c2ccccc23)cc1` gave b-catenin transl 0, KLF5 inhibitor -31, Ba/F3 V617F tox 1, BaF3 tox 1 and IEC-6 cytotox 10.
